In ChEMBL document CHEMBL1146742, “A-420983: a potent, orally active inhibitor of lck with efficacy in a model of transplant rejection” (Bioorg Med Chem Lett, 2004):

Experiments:
[1] = Bioavailability was determined in mouse after 5 mg/kg (i.v.) and 6 mg/kg (p.o.) administration; assay type: ADME, organism-based; conditions: in vivo, po
In short: (§1)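 Pharmacokinetics were measured in mouse (5 mg/kg iv, 6 mg/kg po) and dog (1 mg/kg iv, 5 mg/kg po). Reported parameters were Cmax (ng/mL), Tmax (h), Vd (L/kg), plasma clearance (L/h/kg), elimination half-life (h) and oral bioavailability F (%).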

[2] = Time to reach maximum plasma concentration was determined in mouse after 5 mg/kg (i.v.) and 6 mg/kg (p.o.) administration; assay type: ADME, organism-based; conditions: po; in short: as §1
[3] = Maximum plasma concentration of compound was determined in dog after 1 mg/kg (i.v.) and 5 mg/kg (p.o.) administration; assay type: ADME, organism-based, Canis lupus familiaris; conditions: po; in short: as §1
[4] = biological target: T1, Interleukin-2 (Mus musculus) (UniProt P04351); assay: Percent inhibition of interleukin-2 production by compound was measured after 8 hours of oral administration in mice; assay type: functional, organism-based; conditions: concentration not given here
T1 sequence (whole entry): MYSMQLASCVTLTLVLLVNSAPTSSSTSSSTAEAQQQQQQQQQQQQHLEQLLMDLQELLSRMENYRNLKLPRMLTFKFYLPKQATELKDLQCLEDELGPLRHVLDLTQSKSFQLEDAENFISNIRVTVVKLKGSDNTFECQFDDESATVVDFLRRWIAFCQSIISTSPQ

[5] = Volume of distribution was determined in mouse after 5 mg/kg (i.v.) and 6 mg/kg (p.o.) administration; assay type: ADME, organism-based; conditions: in vivo, iv; in short: as §1
[6] = Volume of distribution was determined in dog after 1 mg/kg (i.v.) and 5 mg/kg (p.o.) administration; assay type: ADME, organism-based, Canis lupus familiaris; conditions: in vivo, iv; in short: as §1
[7] = biological target: T1, Interleukin-2 (Mus musculus); assay: Effective concentration to suppress interleukin-2 production was measured after 2.5 hours of oral administration in mice; assay type: functional, organism-based
[8] = biological target: Vascular endothelial growth factor receptor 2 (Homo sapiens, UniProt P35968); assay: Inhibition of vascular endothelial growth factor receptor 2 activity with 1 mM ATP and biotinylated lck peptide
Vascular endothelial growth factor receptor 2, sequence (P35968 whole entry): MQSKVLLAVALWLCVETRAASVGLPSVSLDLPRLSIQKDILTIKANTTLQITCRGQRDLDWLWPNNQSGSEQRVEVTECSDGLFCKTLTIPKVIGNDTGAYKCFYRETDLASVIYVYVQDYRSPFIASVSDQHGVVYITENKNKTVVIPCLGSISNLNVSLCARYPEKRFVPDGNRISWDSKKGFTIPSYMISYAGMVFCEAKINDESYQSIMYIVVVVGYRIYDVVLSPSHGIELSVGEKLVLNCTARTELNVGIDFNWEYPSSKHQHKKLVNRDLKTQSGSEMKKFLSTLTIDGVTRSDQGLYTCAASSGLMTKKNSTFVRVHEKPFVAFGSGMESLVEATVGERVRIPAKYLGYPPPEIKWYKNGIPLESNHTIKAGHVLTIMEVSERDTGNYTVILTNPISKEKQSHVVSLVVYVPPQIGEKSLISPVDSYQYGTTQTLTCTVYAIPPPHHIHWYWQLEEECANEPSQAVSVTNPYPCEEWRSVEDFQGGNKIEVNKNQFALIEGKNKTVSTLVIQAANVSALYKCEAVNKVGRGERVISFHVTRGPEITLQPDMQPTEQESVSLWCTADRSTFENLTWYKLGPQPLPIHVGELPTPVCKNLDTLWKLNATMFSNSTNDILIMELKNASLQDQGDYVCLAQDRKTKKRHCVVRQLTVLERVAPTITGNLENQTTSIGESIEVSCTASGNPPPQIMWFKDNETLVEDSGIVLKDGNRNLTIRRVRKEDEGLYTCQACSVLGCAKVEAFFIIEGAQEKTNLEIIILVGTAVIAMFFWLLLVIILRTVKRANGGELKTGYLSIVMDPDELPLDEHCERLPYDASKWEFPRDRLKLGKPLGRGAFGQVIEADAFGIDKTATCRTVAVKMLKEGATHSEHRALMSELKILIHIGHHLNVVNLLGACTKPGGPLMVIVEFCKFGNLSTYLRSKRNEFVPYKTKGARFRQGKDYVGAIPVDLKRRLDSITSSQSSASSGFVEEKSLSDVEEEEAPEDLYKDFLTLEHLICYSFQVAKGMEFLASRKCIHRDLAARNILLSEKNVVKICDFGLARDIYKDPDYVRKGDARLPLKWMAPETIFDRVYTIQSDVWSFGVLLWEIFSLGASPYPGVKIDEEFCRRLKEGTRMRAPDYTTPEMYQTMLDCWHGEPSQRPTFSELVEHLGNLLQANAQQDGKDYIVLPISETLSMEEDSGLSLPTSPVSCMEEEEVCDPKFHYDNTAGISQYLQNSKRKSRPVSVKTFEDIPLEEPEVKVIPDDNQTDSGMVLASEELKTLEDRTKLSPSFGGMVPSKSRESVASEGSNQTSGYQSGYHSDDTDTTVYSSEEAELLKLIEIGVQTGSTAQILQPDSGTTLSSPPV

[9] = biological target: T1, Interleukin-2 (Mus musculus); assay: Percent inhibition of interleukin-2 production by compound was measured after 18 hours of oral administration in mice; assay type: functional, organism-based; conditions: concentration not given here
[10] = Plasma clearance was determined in dog after 1 mg/kg (i.v.) and 5 mg/kg (p.o.) administration; assay type: ADME, organism-based, Canis lupus familiaris; conditions: iv; in short: as §1
[11] = Maximum plasma concentration of compound was determined in mouse after 5 mg/kg (i.v.) and 6 mg/kg (p.o.) administration; assay type: ADME, organism-based; conditions: po; in short: as §1
[12] = Half life was determined in dog after 1 mg/kg (i.v.) and 5 mg/kg (p.o.) administration; assay type: ADME, organism-based, Canis lupus familiaris; conditions: in vivo; in short: as §1
[13] = species: Homo sapiens; assay: Inhibition of anti-CD3 mAb induced inter leukein-2 production in human whole blood was evaluated; assay type: functional, organism-based
[14] = Time to reach maximum plasma concentration was determined in dog after 1 mg/kg (i.v.) and 5 mg/kg (p.o.) administration; assay type: ADME, organism-based, Canis lupus familiaris; conditions: po; in short: as §1
[15] = Bioavailability was determined in dog after 1 mg/kg (i.v.) and 5 mg/kg (p.o.) administration; assay type: ADME, organism-based, Canis lupus familiaris; conditions: in vivo, po; in short: as §1
[16] = Plasma clearance was determined in mouse after 5 mg/kg (i.v.) and 6 mg/kg (p.o.) administration; assay type: ADME, organism-based; conditions: iv, read-out: Clp (converted); in short: as §1
[17] = Half life was determined in mouse after 5 mg/kg (i.v.) and 6 mg/kg (p.o.) administration; assay type: ADME, organism-based; conditions: in vivo; in short: as §1

| bioavailability [1] [%] | Tmax [2] [h] | Cmax [3] [ng/mL] | inhibition [4] [%] | Vd [5] [L/kg] | Vd [6] [L/kg] | ED50 [7] [mg/kg] | ED90 [7] [mg/kg] | IC50 [8] [nM] | inhibition [9] [%] | clearance [10] [mL/min/kg] | Cmax [11] [ng/mL] | half-life [12] [h] | IC50 [13] [nM] | Tmax [14] [h] | bioavailability [15] [%] | clearance [16] [mL/min/kg] | half-life [17] [h] | Structure (SMILES) |
| --- | --- | --- | --- | --- | --- | --- | --- | --- | --- | --- | --- | --- | --- | --- | --- | --- | --- | --- |
| 30 | 8 | 74 | > 90 | 25 | 25 | 1.5 | 6 | > 50000 | > 90 | 11.7 | 51 | 45 | 8 | 24 | 32 | 28.3 | 10 | COc1cc(-c2nn([C@H]3CC[C@H](N4CCN(C)CC4)CC3)c3ncnc(N)c23)ccc1NC(=O)c1cc2ccccc2n1C |
| – | – | – | 48 | – | – | 8.5 | 12.5 | – | < 10 | – | – | – | 7 | – | – | – | – | COc1cc(-c2nn([C@H]3CC[C@H](N4CCN(C)CC4)CC3)c3ncnc(N)c23)ccc1NC(=O)c1cc2ccccc2o1 |
| – | – | – | 79 | – | – | 7 | 12.5 | – | 33 | – | – | – | 6 | – | – | – | – | COc1cc(-c2nn([C@H]3CC[C@H](N4CCN(C)CC4)CC3)c3ncnc(N)c23)ccc1NC(=O)c1cc2ccccc2[nH]1 |
| – | – | – | – | – | – | – | – | – | – | – | – | – | 10 | – | – | – | – | COc1cc(-c2nn([C@H]3CC[C@H](N4CCN(C)CC4)CC3)c3ncnc(N)c23)ccc1NCc1ccco1 |

| Structure (SMILES) | bioavailability [1] [%] | Tmax [2] [h] | Cmax [3] [ng/mL] | inhibition [4] [%] | Vd [5] [L/kg] | Vd [6] [L/kg] | ED50 [7] [mg/kg] | ED90 [7] [mg/kg] | IC50 [8] [nM] | inhibition [9] [%] | clearance [10] [mL/min/kg] | Cmax [11] [ng/mL] | half-life [12] [h] | IC50 [13] [nM] | Tmax [14] [h] | bioavailability [15] [%] | clearance [16] [mL/min/kg] | half-life [17] [h] |
| --- | --- | --- | --- | --- | --- | --- | --- | --- | --- | --- | --- | --- | --- | --- | --- | --- | --- | --- |
| COc1cc(-c2nn([C@H]3CC[C@H](N4CCN(C)CC4)CC3)c3ncnc(N)c23)ccc1NC(=O)OCc1ccccc1 | – | – | – | 51 | – | – | 3 | 14 | – | 14 | – | – | – | – | – | – | – | – |
